Published values from different studies.
Protocols differ between the studies behind these lines.
Observed: DPPH scavenging

SMILES | test | conditions | inhibition
Cc1ccc(C(C)C)cc1NC(=O)COC(=O)/C=C/c1ccc(O)cc1 |  | 100 µg/mL | 8.51%
COc1cc(C=CC(=O)CC(c2ccc(N(C)C)cc2)n2ccnc2)ccc1O (stereo not drawn) |  | 50 µg/mL | 65.2%
CCN(O)N=Nc1ccc(S(=O)(=O)Nc2onc(C)c2C)cc1 | absorbance | 180 µg/mL | 22.5%
Cc1ccc(C(C)C)cc1NC(=O)COC(=O)c1cc(O)cc(O)c1 |  | 100 µg/mL | 7.12%
Cc1ccc(N(O)N=Nc2ccc(S(=O)(=O)Nc3onc(C)c3C)cc2)cc1 | absorbance | 300 µg/mL | 32.6%
Oc1ccc(Br)cc1C=NCCN1CCOCC1 | absorbance | 160 µM | 36.5%
CCN(O)N=Nc1ccc(S(=O)(=O)Nc2nccs2)cc1 | absorbance | 20 µg/mL | 6.63%
COc1cc(C=CC(=O)CC(c2ccc([N+](=O)[O-])cc2)n2ccnc2)ccc1O (stereo not drawn) |  | 25 µg/mL | 50.7%
CCCN(O)N=Nc1ccc(S(=O)(=O)Nc2cc(C)on2)cc1 | absorbance | 180 µg/mL | 22.8%
Cc1ccc(C(C)C)cc1NC(=O)COC(=O)c1cccc(O)c1 |  | 100 µg/mL | 25.2%
Cc1ccc(N(O)N=Nc2ccc(S(=O)(=O)Nc3cc(C)on3)cc2)cc1 | absorbance | 60 µg/mL | 19.9%
O=C1O[C@H]([C@@H](O)CO)C(O)=C1O | absorbance | 120 µM | 59%
COc1cc(C=Cc2cc(-c3ccc(N(C)C)cc3)nc(O)n2)ccc1O |  | 25 µg/mL | 46.6%
Cc1ccc(C(C)C)cc1NC(=O)COC(=O)c1ccc(O)c(O)c1 |  | 100 µg/mL | 91.8%
O=C1O[C@H]([C@@H](O)CO)C(O)=C1O |  | 50 µg/mL | 77.6%
Cc1ccc(C(C)C)cc1NC(=O)COC(=O)/C=C/c1ccccc1 |  | 100 µg/mL | 1.39%
Cc1cc(NS(=O)(=O)c2ccc(N=NN(O)c3ccccc3)cc2)no1 | absorbance | 20 µg/mL | 21.8%
COc1cc(C=Cc2cc(-c3ccccc3)nc(O)n2)ccc1O |  | 100 µg/mL | 73.6%
